Experimental data from publication PMC10698511 (RSC Advances, 2023).

Tests used:
[1] = Microsomal stability in mouse liver microsomes; format: in vitro ADME; conditions: percentage remaining after 30 min, NADPH
[2] = system: HeLa cells; experiment: Antiproliferative activity against HeLa cells; format: cell-based; conditions: Homo sapiens, 48 h, read-out: HeLa IC50
In short: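 HeLa cells from ATCC in RPMI-1640 with 10% FBS and 1% penicillin-streptomycin at 37 °C, 5% CO2. Seeded at 10000 cells/well one day before treatment. Test compound added from DMSO solution and incubated for 48 h, then CCK-8 reagent added and absorbance read at 450 nm. IC50 is the mean of three independent determinations from triplicate samples.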

[3] = Microsomal stability in human liver microsomes; format: in vitro ADME; conditions: percentage remaining after 30 min, NADPH
[4] = Plasma protein binding, mouse; format: in vitro ADME
[5] = Plasma protein binding, human; format: in vitro ADME
[6] = system: HeLa cells; experiment: Cell cycle assay in HeLa cells; format: cell-based; conditions: 48 h treatment
In short: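 HeLa cells (1 × 10^6) grown in 6-well plates and treated with test compound at several concentrations for 48 h. Cells harvested, fixed in 70% ethanol, held at −20 °C for 12 h, then stained with Muse cell cycle reagent for 30 min at room temperature in the dark. Phase distribution read on a Muse cell analyzer. G2/M percentages compared by one-way ANOVA.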

[7] = system: tubulin; experiment: Tubulin polymerization assay; format: biochemical; conditions: 0 to 8 μM, 1 h at 37 °C, absorbance 340 nm
In short: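 Commercial tubulin polymerization kit used per the manufacturer's protocol. Test compound mixed with tubulin in the supplied general tubulin buffer. Polymerization followed by absorbance at 340 nm for 1 h at 37 °C. Curves compared by two-way ANOVA.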

Row | Microsomal stability (%) Mouse [1] | IC50 [2] | Microsomal stability (%) Human [3] | fraction unbound [4] | fraction unbound [5] | SMILES | cell cycle effect [6] | effect on tubulin polymerization [7]
1 | 50.6 ± 1.2% | 250 ± 60 nM | 20.2 ± 2.3% | 0.04 | 0.171 | Cc1ccc(CNC(=O)Cn2ccc(-c3ccc(OCCN4CCOCC4)cc3)cc2=O)cc1 [Compound 56] |  | 
2 |  | 340 ± 110 nM |  |  |  | O=C(Cn1ccc(-c2ccc(OCCN3CCOCC3)cc2)cc1=O)NCc1ccc(F)cc1 [Compound 57] |  | 
3 |  | 44 ± 11 nM |  | 0.152 | 0.187 | O=C(Cc1ccc(-c2ccc(OCCN3CCOCC3)cc2)cn1)NCc1ccccc1 [Compound 8, Tirbanibulin, reference compound] | G2/M phase arrest | microtubule destabilizers
